Test results as given in ChEMBL document CHEMBL3525918, “Utility of drug depletion-time profiles in isolated hepatocytes for accessing hepatic uptake clearance: identifying rate-limiting steps and role of passive processes” (Drug Metab Dispos, 2012).

Experiments:
[1] = Drug metabolism in Sprague-Dawley rat hepatocytes assessed per 10^6 cells at 0.1 to 10 uM up to 90 mins by conventional assay; assay type: ADME, cell-based, Hepatocyte
Outline: (§1)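 Fresh rat hepatocytes from collagenase perfusion (viability >85%), three independent preparations. Drug at final 0.1–10 µM in Williams' medium E, 0.5% methanol, preincubated 5 min at 37°C, then mixed with hepatocytes (final 0.1–1 x 10^6 cells/mL) and shaken at 37°C. Ten time points up to 90 min, terminated by snap-freezing the whole cell-plus-medium matrix. LC-MS/MS quantitation; mono- or biexponential depletion fit gives kdep.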

[2] = Drug metabolism in Sprague-Dawley rat hepatocytes assessed per 10^6 cells at 0.1 to 10 uM up to 90 mins by media-loss method; assay type: ADME, cell-based, Hepatocyte
Outline: (§2)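 Freshly isolated rat hepatocytes (collagenase perfusion, >85% viable, three preparations), incubated with drug at final 0.1–10 µM at 37°C, 0.1–1 x 10^6 cells/mL, 0.5% methanol, alongside the whole-matrix assay. At time points up to 90 min the incubation was centrifuged 30 sec at 7000g, and the supernatant medium was snap-frozen and analysed by LC-MS/MS. Loss of drug from the medium was fitted mono- or biexponentially.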

[3] = (§3) Apparent intrinsic clearance in Sprague-Dawley rat hepatocytes assessed per 10^6 cells at 0.1 to 10 uM up to 90 mins by media-loss method; assay type: ADME, cell-based, Hepatocyte; conditions: Sprague-Dawley, read-out: CLH(app); outline: as §2
[4] = Apparent intrinsic clearance in Sprague-Dawley rat hepatocytes assessed per 10^6 cells at 0.1 to 10 uM up to 90 mins by conventional assay; assay type: ADME, cell-based, Hepatocyte; conditions: read-out: CLH(app); outline: as §1
Hepatocyte = test: as §3; assay type: ADME, cell-based; conditions: 1.5 h, 10 µM; outline: as §2

| Km at 1.5 h, up to 10 µM [1] | Km at 1.5 h, up to 10 µM [2] | hepatocyte CLint at up to 10 µM [3] | hepatocyte CLint at up to 10 µM [4] | CLH(app) (Hepatocyte) | SMILES |
| --- | --- | --- | --- | --- | --- |
| 1.3 µM | 0.43 µM | – | – | – | CC(C)c1c(C(=O)Nc2ccccc2)c(-c2ccccc2)c(-c2ccc(F)cc2)n1CC[C@@H](O)C[C@@H](O)CC(=O)O [ATORVASTATIN] |
| – | – | 1660 µL/min/1e6 cells | 3.3 µL/min/1e6 cells | – | CC(C)c1nc(N(C)S(C)(=O)=O)nc(-c2ccc(F)cc2)c1/C=C/[C@@H](O)C[C@@H](O)CC(=O)O [ROSUVASTATIN] |
| – | 13 µM | – | 7.1 µL/min/1e6 cells | 1705 uL/min/10^6cells | O=C(O)C[C@H](O)C[C@H](O)/C=C/c1c(C2CC2)nc2ccccc2c1-c1ccc(F)cc1 [PITAVASTATIN] |
| 3.5 µM | 5.5 µM | 35 µL/min/1e6 cells | 26 µL/min/1e6 cells | – | CC[C@H]1OC(=O)[C@H](C)[C@@H](O[C@H]2C[C@@](C)(OC)[C@@H](O)[C@H](C)O2)[C@H](C)[C@@H](O[C@@H]2O[C@H](C)C[C@H](N(C)C)[C@H]2O)[C@](C)(O)C[C@@H](C)C(=O)[C@H](C)[C@@H](O)[C@]1(C)O [ERYTHROMYCIN] |
| – | – | 68 µL/min/1e6 cells | 46 µL/min/1e6 cells | – | CC[C@H]1OC(=O)[C@H](C)[C@@H](O[C@H]2C[C@@](C)(OC)[C@@H](O)[C@H](C)O2)[C@H](C)[C@@H](O[C@@H]2O[C@H](C)C[C@H](N(C)C)[C@H]2O)[C@](C)(OC)C[C@@H](C)C(=O)[C@H](C)[C@@H](O)[C@]1(C)O [CLARITHROMYCIN] |
| – | – | 49.3 µL/min/1e6 cells | 49.9 µL/min/1e6 cells | – | CCOc1cc(CC(=O)N[C@@H](CC(C)C)c2ccccc2N2CCCCC2)ccc1C(=O)O [REPAGLINIDE] |
| 4.7 µM | – | – | – | – | CC(C)(C(=O)O)c1ccc(C(O)CCCN2CCC(C(O)(c3ccccc3)c3ccccc3)CC2)cc1 (stereo unspecified) [FEXOFENADINE] |
